The values below come from ChEMBL document CHEMBL4699498 (J Med Chem, 2020).

The structures appear in SMILES notation. Activity calls are given as the source filed them. The rule behind the calls is not given here.

For data set [1], the system named is MDA-MB-436. Kind of data set: Antiproliferative activity against human MDA-MB-436 cells assessed as cell growth inhibition incubated for 7 days by CCK-8 assay. The format is functional, cell-based. The note with it: MDA-MB-436, 168 h. The method, boiled down:
(§1)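 Cells were sub-cultured at least twice and seeded for 24 h before dosing. Compounds came from 10 mM DMSO stocks, given as 10 points of 3-fold serial dilution starting at 10-20 μM. Incubation was about 7 days (Capan-1 13 days) at 37 °C, 5% CO2. Read-out was CCK-8 absorbance at 450 nm, as % growth versus DMSO wells (duplicate wells). IC50 was fitted by nonlinear regression; three independent experiments.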
In general terms: Formazan colour is commonly taken as a measure of viable cells.

The target of data set [2] is T1, Protein cereblon/Poly [ADP-ribose] polymerase 1 (Homo sapiens, UniProt P09874+Q96SW2). The data set can be described thus: Protac activity at CRBN/PARP1 in human MDA-MB-436 cells assessed as reduction in PARP1 protein level at 0.01 to 10 uM incubated for 12 hrs by western blot analysis. The format is cell-based. The note with it: dose microM 0.01-10, time 12.0 hrs. In short, it runs like this: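 MDA-MB-436 or SW620 cells dosed at 1, 10, 100, 1000 nM and 10 µM for 12 h; PARP1 assessed by western blot of RIPA lysates (20-30 µg protein), β-tubulin as loading control.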
(A western blot detects proteins with antibodies after separation by electrophoresis.)
Target sequence in this assay (P09874 2-1014 limits assumed): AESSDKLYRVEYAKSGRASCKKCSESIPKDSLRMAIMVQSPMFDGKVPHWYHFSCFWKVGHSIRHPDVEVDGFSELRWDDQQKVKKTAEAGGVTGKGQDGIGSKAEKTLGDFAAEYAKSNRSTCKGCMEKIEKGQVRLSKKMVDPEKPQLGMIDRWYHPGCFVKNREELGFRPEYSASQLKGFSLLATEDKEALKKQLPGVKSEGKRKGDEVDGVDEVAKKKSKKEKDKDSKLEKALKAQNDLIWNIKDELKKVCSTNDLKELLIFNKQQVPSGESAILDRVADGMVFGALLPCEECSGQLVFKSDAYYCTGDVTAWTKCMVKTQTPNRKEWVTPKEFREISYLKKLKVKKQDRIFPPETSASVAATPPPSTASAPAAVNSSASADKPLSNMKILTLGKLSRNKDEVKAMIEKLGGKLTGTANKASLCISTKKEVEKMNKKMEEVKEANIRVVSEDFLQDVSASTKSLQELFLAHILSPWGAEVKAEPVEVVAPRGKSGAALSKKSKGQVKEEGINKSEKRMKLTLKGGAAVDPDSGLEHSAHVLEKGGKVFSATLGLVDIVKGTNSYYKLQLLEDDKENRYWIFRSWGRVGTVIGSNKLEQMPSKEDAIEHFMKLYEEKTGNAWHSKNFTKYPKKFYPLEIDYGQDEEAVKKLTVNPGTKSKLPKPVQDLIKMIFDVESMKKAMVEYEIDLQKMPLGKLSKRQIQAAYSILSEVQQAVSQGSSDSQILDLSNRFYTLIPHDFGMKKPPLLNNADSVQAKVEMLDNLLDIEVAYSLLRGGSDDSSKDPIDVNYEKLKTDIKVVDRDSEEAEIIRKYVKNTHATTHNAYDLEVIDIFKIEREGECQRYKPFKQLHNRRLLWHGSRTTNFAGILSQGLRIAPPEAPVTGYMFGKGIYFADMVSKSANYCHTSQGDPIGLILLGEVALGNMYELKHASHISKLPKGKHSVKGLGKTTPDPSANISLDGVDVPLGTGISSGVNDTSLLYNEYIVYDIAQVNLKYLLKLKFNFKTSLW
Target sequence in this assay (Q96SW2 whole entry partner): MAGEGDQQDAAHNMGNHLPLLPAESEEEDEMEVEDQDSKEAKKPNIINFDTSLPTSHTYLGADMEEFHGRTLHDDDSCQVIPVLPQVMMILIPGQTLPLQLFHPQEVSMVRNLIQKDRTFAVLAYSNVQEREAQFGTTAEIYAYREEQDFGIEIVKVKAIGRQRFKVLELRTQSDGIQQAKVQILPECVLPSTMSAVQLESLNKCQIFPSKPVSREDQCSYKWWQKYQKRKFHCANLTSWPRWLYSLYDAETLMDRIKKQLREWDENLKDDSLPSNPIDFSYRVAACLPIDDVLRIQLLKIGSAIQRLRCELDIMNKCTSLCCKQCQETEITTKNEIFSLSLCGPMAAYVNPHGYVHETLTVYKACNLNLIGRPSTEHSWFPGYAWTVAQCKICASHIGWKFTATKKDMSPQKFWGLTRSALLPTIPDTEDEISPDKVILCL

The target of data set [3] is T1, Protein cereblon/Poly [ADP-ribose] polymerase 1. Kind of data set: Protac activity at CRBN/PARP1 in human CAPAN-1 cells assessed as induction of PARP1 degradation at 100 nM incubated for 24 hrs by Western blot analysis relative to control. The format is cell-based. The method, boiled down:
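Capan-1 cells were treated 24 h (1-1000 nM, or a wider dose range for DC50). Lysis was in RIPA buffer with protease inhibitors, and 20-30 μg protein was blotted. PARP1 was normalized to β-tubulin and to DMSO control, quantified by densitometry. DC50 came from two independent experiments.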
Target sequence in this assay (P09874 2-1014 limits assumed): as the sequence (P09874 2-1014 limits assumed) above
Target sequence in this assay (Q96SW2 whole entry partner): as the sequence (Q96SW2 whole entry partner) above

The target is the same in data set [4]. The data set can be described thus: Protac activity at CRBN/PARP1 in human MDA-MB-436 cells assessed as induction of PARP1 degradation at 30 nM measured within 1 hr by Western blot analysis. The format is cell-based. Conditions: time hrs <=1. The method, boiled down: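 Time course at 30 nM in MDA-MB-436 or SW620 cells; PARP1 immunoblotted at successive time points, β-tubulin as loading control.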
Target sequence in this assay (P09874 2-1014 limits assumed): as the sequence (P09874 2-1014 limits assumed) above
Target sequence in this assay (Q96SW2 whole entry partner): as the sequence (Q96SW2 whole entry partner) above

The target is the same in data set [5]. Kind of data set: Protac activity at CRBN/PARP1 in human MDA-MB-436 cells assessed as induction of PARP1 degradation at 100 nM measured after 5 days by Western blot analysis. The data set is classed as cell-based. Conditions: time 5.0 day. In short, it runs like this:
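MDA-MB-436 cells kept at 100 nM for up to 5 days; PARP1 followed by western blot against β-tubulin.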
Target sequence in this assay (P09874 2-1014 limits assumed): as the sequence (P09874 2-1014 limits assumed) above
Target sequence in this assay (Q96SW2 whole entry partner): as the sequence (Q96SW2 whole entry partner) above

The target is the same in data set [6]. The data set can be described thus: Protac activity at CRBN/PARP1 in human MDA-MB-436 cells assessed as induction of PARP1 degradation by measuring PARP1 level at 100 nM pretreated for 2 hrs followed by compound washout and measured after 24 hrs by Western blot analysis. The format is cell-based. The method, boiled down: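 MDA-MB-436 cells pretreated 2 h at 100 nM, compound washed out, cells harvested at various times up to 24 h afterwards; PARP1 versus vehicle-treated cells by western blot, β-tubulin loading control.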
Target sequence in this assay (P09874 2-1014 limits assumed): as the sequence (P09874 2-1014 limits assumed) above
Target sequence in this assay (Q96SW2 whole entry partner): as the sequence (Q96SW2 whole entry partner) above

The target is the same in data set [7]. Kind of data set: Protac activity at CRBN/PARP1 in human LNCaP cells assessed as induction of PARP1 degradation measured after 24 hrs by Western blot analysis. The data set is classed as cell-based. The method, boiled down: (§2)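 Concentration-response over a wide range, 24 h exposure; PARP1 quantified by western blot and normalized to β-tubulin density; DC50 derived from two biologically independent experiments.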
Target sequence in this assay (P09874 whole entry): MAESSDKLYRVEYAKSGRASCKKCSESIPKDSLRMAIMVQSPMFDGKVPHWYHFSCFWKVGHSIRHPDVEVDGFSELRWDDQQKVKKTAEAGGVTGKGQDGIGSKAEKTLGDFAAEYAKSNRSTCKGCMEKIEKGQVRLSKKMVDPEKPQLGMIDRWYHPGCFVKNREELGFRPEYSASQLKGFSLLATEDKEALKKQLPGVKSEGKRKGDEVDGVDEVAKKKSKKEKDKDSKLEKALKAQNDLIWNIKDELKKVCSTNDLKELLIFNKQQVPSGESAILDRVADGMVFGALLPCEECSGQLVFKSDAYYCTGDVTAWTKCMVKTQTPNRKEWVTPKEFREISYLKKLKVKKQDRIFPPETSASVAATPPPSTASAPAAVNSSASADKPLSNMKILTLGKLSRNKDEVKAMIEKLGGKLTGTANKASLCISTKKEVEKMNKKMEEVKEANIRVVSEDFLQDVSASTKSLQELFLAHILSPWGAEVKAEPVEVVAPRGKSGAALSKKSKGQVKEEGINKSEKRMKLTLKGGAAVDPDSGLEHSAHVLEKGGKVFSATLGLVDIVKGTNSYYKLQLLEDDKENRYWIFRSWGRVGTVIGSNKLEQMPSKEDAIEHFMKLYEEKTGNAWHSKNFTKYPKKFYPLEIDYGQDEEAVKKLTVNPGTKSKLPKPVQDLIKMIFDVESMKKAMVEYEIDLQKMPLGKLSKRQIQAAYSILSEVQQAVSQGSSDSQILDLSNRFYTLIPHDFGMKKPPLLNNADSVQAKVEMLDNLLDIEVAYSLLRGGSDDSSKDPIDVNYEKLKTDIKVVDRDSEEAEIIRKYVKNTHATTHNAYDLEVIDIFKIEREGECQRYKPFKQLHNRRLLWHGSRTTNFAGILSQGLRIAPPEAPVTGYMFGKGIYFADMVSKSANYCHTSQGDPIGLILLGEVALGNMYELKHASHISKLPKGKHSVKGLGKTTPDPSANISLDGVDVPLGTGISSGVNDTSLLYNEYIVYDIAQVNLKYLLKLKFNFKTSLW
Target sequence in this assay (Q96SW2 whole entry): as the sequence (Q96SW2 whole entry partner) above

For data set [8] the target is unchanged. Kind of data set: Protac activity at CRBN/PARP1 in human 22Rv1 cells assessed as induction of PARP1 degradation measured after 24 hrs by Western blot analysis. The format is cell-based. The method, boiled down:
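The cell line was treated 24 h across a concentration range. PARP1 was measured by western blot against β-tubulin. DC50 is the average of two biologically independent experiments.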
Target sequence in this assay (P09874 whole entry): as the sequence (P09874 whole entry) above
Target sequence in this assay (Q96SW2 whole entry): as the sequence (Q96SW2 whole entry partner) above

For data set [9] the target is unchanged. Kind of data set: Protac activity at CRBN/PARP1 in human MDA-MB-468 cells assessed as induction of PARP1 degradation measured after 24 hrs by Western blot analysis. The data set is classed as cell-based. The method, boiled down: as §2
Target sequence in this assay (P09874 whole entry): as the sequence (P09874 whole entry) above
Target sequence in this assay (Q96SW2 whole entry): as the sequence (Q96SW2 whole entry partner) above
Data set [10] has the same target. Kind of data set: Protac activity at CRBN/PARP1 in human HCC1937 cells assessed as induction of PARP1 degradation at 30 nM incubated for 1 to 24 hrs by Western blot analysis. The data set is classed as cell-based. Conditions: time hrs 1-24.
Target sequence in this assay (P09874 2-1014 limits assumed): as the sequence (P09874 2-1014 limits assumed) above
Target sequence in this assay (Q96SW2 whole entry partner): as the sequence (Q96SW2 whole entry partner) above
Data set [11] has the same target. The data set can be described thus: Protac activity at CRBN/PARP1 in human 22Rv1 cells assessed as induction of PARP1 degradation at 30 nM incubated for 1 to 24 hrs by Western blot analysis. The data set is classed as cell-based. Conditions: time hrs 1-24.
Data set [12] shares this target. The data set can be described thus: Protac activity at CRBN/PARP1 in human SW-620 cells assessed as induction of PARP1 degradation at 30 nM incubated for 24 hrs in presence of proteasome inhibitor carfilzomib by Western blot analysis. The data set is classed as cell-based.
The test system of data set [13] is MDA-MB-468. The data set can be described thus: Antiproliferation activity against human MDA-MB-468 assessed as cell growth inhibition incubated for 7 days by CCK-8 assay. Conditions: time 7.0 day. The format is functional, cell-based. The method, boiled down: as §1
In data set [14] the test system is NCM460. Kind of data set: Cytotoxicity against human NCM460 cells assessed as reduction in cell viability incubated for 120 hrs by CCK-8 assay. The data set is classed as cell-based. The note with it: ncm460, 120 h.
Data set [15] can be described thus: Plasma concentration in ICR mouse at 25 mg/kg, ip at 0.25 hrs postinjection by LC-tandem mass spectrometry analysis. The data set is classed as ADME, organism-based.
A short description of data set [16]: Cmax in ICR mouse at 25 mg/kg, ip by LC-tandem mass spectrometry analysis. The format is ADME, organism-based. Further details: route intraperitoneal, dose 25 mg/kg. The note with it: in vivo. The method, boiled down: (§3)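 Female ICR mice (20-23 g, 6-7 weeks old, n = 3) received a single 25 mg/kg intraperitoneal dose formulated in 5% DMSO/15% Solutol HS15/80% D5W. Plasma was sampled at 0.5, 1, 2, 4, 6, 8 and 24 h and protein-precipitated with methanol. Compound was quantified by LC-MS/MS against a standard curve.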

Data set [17] is described as follows: Plasma concentration in ICR mouse at 25 mg/kg, ip at 8 hrs postinjection by LC-tandem mass spectrometry analysis. The data set is classed as ADME, organism-based. The method, boiled down:
as §3

The subject of data set [18] is CAPAN-1. Kind of data set: Antitumor activity against Capan1 cells xenografted in Balb/c mouse assessed as tumor growth inhibition at 25 mg/kg, ip administered 5 times a week for 3 weeks. The format is functional, organism-based. In short, it runs like this:
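Male BALB/c nude mice (5-6 weeks old) carried subcutaneous Capan-1 xenografts (5×10^6 cells, right armpit). At ~150 mm³ they were randomized (6 per group). Dosing was 100 mg/kg by oral gavage daily for 21 days, or 25 mg/kg intraperitoneally 5 times a week for 3 weeks. Vehicle was 5% DMSO/20% PEG400/10% Cremophor EL/65% saline. Tumor volume was (length/2)×width², measured 2-3 times weekly.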

The target of data set [19] is T1, Protein cereblon/Poly [ADP-ribose] polymerase 1. Kind of data set: Protac activity at CRBN/PARP1 in human MDA-MB-436 cells assessed as induction of PARP1 degradation at 30 nM incubated for 24 hrs in presence of proteasome inhibitor carfilzomib by Western blot analysis.
The target is the same in data set [20]. Kind of data set: Protac activity at CRBN/PARP1 in human MDA-MB-436 cells assessed as induction of PARP1 degradation at 30 nM incubated for 24 hrs in presence of 0.1 to 1 uM CRBN ligand pomalidomide by Western blot analysis.

As usually defined, the IC50 is the concentration needed to halve the response being measured. Broadly, the DC50 is the concentration at which degradation of the target reaches its halfway point. The Cmax is the peak of the concentration-time curve. In the case of `O=C(CCCCCCCCCCC(=O)N1CCN(C(=O)c2cc(Cc3n[nH]c(=O)c4ccccc34)ccc2F)CC1)NCCNc1cccc2c1C(=O)N(C1CCC(=O)NC1=O)C2=O` (stereo not given), the concentration for half-maximal inhibition (IC50) in data set [1] was found to be 19 nM. Further, the outcome in data set [2], in data set [4], in [5], in data set [10], in data set [11] and in [13] was Active. Further, the result in data set [18] was Active. Also, the Activity is 100% in [3], “Below limit of detection” in data set [6] and “Non-Toxic” in data set [14]. Further, the figures for the DC50 in data set [7], in [8] and in data set [9] were 1.08 nM, 0.512 nM and 0.263 nM, respectively. The outcome in [12], in data set [19] and in data set [20] was inactive. Besides, the concentration at 0.25 h in [15] came out at 2100 nM. This compound also had a Cmax in data set [16] of 1840 ng/mL. The compound also yielded a concentration at 8 h in [17] of 95 nM.
